Assay results as given in ChEMBL document CHEMBL1799966, “Synthesis and anticancer activity of oxindole derived imidazo[1,5-a]pyrazines” (Eur J Med Chem, 2011).
Active and inactive are the calls of the source. No cut-off for these calls is given here.

How the values were obtained:
SK-OV-3 = experiment: Cytotoxicity against human SKOV3 cells; format: functional
How it was run: (§1)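 NCI 60-cell-line panel protocol. Primary screen used a single 10^-5 M concentration with 48 h incubation, and percent growth was read against untreated cells by sulforhodamine B protein staining. The five-dose follow-up used a DMSO solution at five 10-fold dilutions from 10^-4 to 10^-8 M.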

SF-268 = experiment: Cytotoxicity against human SF268 cells; format: functional
How it was run: (§2)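 NCI 60-cell panel second-stage testing by NCI standard procedures. Compound was dissolved in DMSO and tested at five 10-fold dilutions: 10^-4, 10^-5, 10^-6, 10^-7 and 10^-8 M.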

A549 [1] = experiment: Induction of cell cycle arrest in human A549 cells assessed as accumulation at sub G1 phase at 6.5 uM after 24 hrs by propidium iodide staining-based FACS analysis (reference value: 1.02 %); format: functional
How it was run: (§3)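 A549 cells (1 × 10^6) in six-well plates received 6.5 µM (final) for 24 h or 48 h. Floating and adherent cells were fixed in 70% ethanol, washed in PBS, then stained for 20 min with 50 µg/mL propidium iodide in hypotonic citrate/Triton X-100 buffer with DNase-free RNase A. Cells were analysed by FACS.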

KM12 = experiment: Cytotoxicity against human KM12 cells; format: functional; how it was run: as §2
NCI-H460 = experiment: Cytotoxicity against human NCI-H460 cells; format: functional; how it was run: as §2
A549 [2] = experiment: Induction of cell cycle arrest in human A549 cells assessed as accumulation at G2/M phase at 6.5 uM after 24 hrs by propidium iodide staining-based FACS analysis (reference value: 20.92 %); format: functional; how it was run: as §3
NCI-H23 = experiment: Cytotoxicity against human NCI-H23 cells; format: functional; how it was run: as §2
MDA-MB-435 = experiment: Cytotoxicity against human MDA-MB-435 cells; format: functional; how it was run: as §2
U-251 = experiment: Cytotoxicity against human U251 cells; format: functional; how it was run: as §1
T47D = experiment: Cytotoxicity against human T47D cells; format: functional; how it was run: as §1
SR = experiment: Cytotoxicity against human SR cells; format: functional; how it was run: as §1
A549 [3] = experiment: Induction of apoptosis in human A549 cells assessed as late apoptotic cells at 6.5 uM after 24 hrs using Annexin V-FITC and PI staining by flow cytometry (reference value: 85.7 %); format: functional
MDA-MB-468 = experiment: Cytotoxicity against human MDA-MB-468 cells; format: functional; how it was run: as §2
EKVX = experiment: Cytotoxicity against human EKVX cells; format: functional; how it was run: as §2
HEK293 = experiment: Cytotoxicity against human HEK293 cells after 48 hrs by MTT assay; format: cell-based; conditions: hek293, 48 h
How it was run: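 HEK-293 cells were seeded at 1 × 10^4 cells/well in DMEM with 10% FBS and held 24 h at 37 °C under CO2. Compound diluted in culture medium was added for 48 h. MTT (5 mg/mL stock) was then added for 4 h, formazan dissolved in DMSO, and absorbance read at 540 nm.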

A549 [4] = experiment: Induction of apoptosis in human A549 cells assessed as viable cells at 6.5 uM after 48 hrs using Annexin V-FITC and PI staining by flow cytometry (reference value: 11.1 %); format: functional; conditions: A549, 48 h, read-out: Activity
NCI/ADR-RES = experiment: Cytotoxicity against human NCI/ADR-RES cells; format: functional; how it was run: as §2
SW-620 = experiment: Cytotoxicity against human SW620 cells; format: functional; how it was run: as §1
HT-29 = experiment: Cytotoxicity against human HT-29 cells; format: functional; how it was run: as §2
A549 [5] = experiment: Induction of apoptosis in human A549 cells assessed as nuclear fragmentation at 6.5 uM after 24 to 48 hrs by Hoechst 33342 staining; format: functional, cell-based
How it was run: (§4)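 A549 cells were grown 24 h on coverslips at 10,000 cells, then exposed to 6.5 µM for 24 h and 48 h, with 0.001% DMSO vehicle controls. Hoechst 33342 (0.5 µg/mL) with 4% paraformaldehyde was applied for 30 min at 37 °C. Random fields were examined by fluorescence microscopy, scoring relative fluorescence and nuclear fragmentation.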

A549 [6] = experiment: Induction of apoptosis in human A549 cells assessed as pre-necrotic cells at 6.5 uM after 24 hrs using Annexin V-FITC and PI staining by flow cytometry (reference value: 0.5 %); format: functional
SF-539 = experiment: Cytotoxicity against human SF539 cells; format: functional; how it was run: as §2
OVCAR-3 = experiment: Cytotoxicity against human OVCAR3 cells; format: functional; how it was run: as §2
SK-MEL-28 = experiment: Cytotoxicity against human SK-MEL-28 cells; format: functional; how it was run: as §1
A549 [7] = experiment: Induction of cell cycle arrest in human A549 cells assessed as accumulation at S phase at 6.5 uM after 24 hrs by propidium iodide staining-based FACS analysis (reference value: 19.21 %); format: functional; how it was run: as §3
PC-3 = experiment: Cytotoxicity against human PC3 cells; format: functional; how it was run: as §2
A549 [8] = experiment: Induction of apoptosis in human A549 cells assessed as intraneucleosomal DNA fragmentation at 6.5 uM after 24 to 48 hrs by agarose gel electrophoresis technique; format: functional, cell-based
How it was run: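 After 24 h and 48 h at 6.5 µM, A549 cells were pelleted, washed in PBS and lysed. The supernatant was treated with SDS and RNase A for 2 h at 56 °C, then proteinase K. DNA was precipitated with ammonium acetate and ice-cold ethanol at −80 °C for 1 h, washed in 80% ethanol, dissolved in TE, and run on 2% agarose gel.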

A549 [9] = experiment: Induction of apoptosis in human A549 cells assessed as cytoplasmic condensation at 6.5 uM after 24 to 48 hrs by Hoechst 33342 staining; format: functional, cell-based; how it was run: as §4
OVCAR-4 = experiment: Cytotoxicity against human OVCAR4 cells; format: functional; how it was run: as §2
IGROV-1 = experiment: Cytotoxicity against human IGROV1 cells; format: functional; how it was run: as §2

**Q.** Which results are given for `O=C1Nc2ccccc2/C1=C\c1nc(-c2ccccc2F)n2ccccc12`?
**A.** GI50 (SK-OV-3): 3.46 µM; GI50 (SF-268): 4.65 µM; Activity (A549 [1]): 1.19%; GI50 (KM12): 3.49 µM; GI50 (NCI-H460): 2.17 µM; Activity (A549 [2]): 17.46%; GI50 (NCI-H23): 4.55 µM; GI50 (MDA-MB-435): 3.95 µM; GI50 (U-251): 2.57 µM; GI50 (T47D): 2.36 µM; GI50 (SR): 11 µM; Activity (A549 [3]): 7.2%; GI50 (MDA-MB-468): 1.54 µM; GI50 (EKVX): 10.6 µM; Activity (HEK293): Non-toxic; viability at 6.5 µM (A549 [4]): 8.3%; GI50 (NCI/ADR-RES): 3.36 µM; GI50 (SW-620): 3.97 µM; GI50 (HT-29): 3.5 µM; Activity (A549 [5]): Active; Activity (A549 [6]): 0.1%; GI50 (SF-539): 3.1 µM; GI50 (OVCAR-3): 1.9 µM; GI50 (SK-MEL-28): 3.71 µM; Activity (A549 [7]): 13.51%; GI50 (PC-3): 6.81 µM; Activity (A549 [8]): Active; Activity (A549 [9]): Active; GI50 (OVCAR-4): 1.81 µM; GI50 (IGROV-1): 2.04 µM
